In the library only some 6% were active in any assay of this set; here they are far more common.
PostGolgi ctrl: growth inhibition of yeast control strain, primary screen, counter-screen for post-Golgi transport modulator project; efflux-deficient yeast background strain, growth absorbance A615, 16 h; inhibition, % at 10 µM; 98,000 tested, 5% active
EphB4 antag: EphB4-ephrin-B2 interaction antagonists, primary screen, biochemical, TNYL-RAW peptide probe, fluorescence polarization. AID 720, 2007. 97,000 tested, 0.15% active. EphB4 LBD / TNYL-RAW-Alexa532 peptide. inhibition, % at 7 µM. Ephrin type-B receptor 4 (Homo sapiens), P54760;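 active = inhibition above the screen-wide mean inhibition plus 3 SD, cut at about 15% in these data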;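 note: 0% = DMSO wells and 100% = excess unlabeled TNYL-RAW peptide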
Ecoli tolC: growth inhibitors of E. coli tolC mutant, primary screen, strain BW25113 ΔtolC::kan, 384-well. growth inhibition, % at 10 µM (by protocol). 65,000 tested, 2.2% active. OD615;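 active = growth inhibition at or above a cutoff equal to the mean over every tested compound plus 3 SD, cut at about 60% in these data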;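 note: growth measured after 20 h incubation at 37 °C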
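Assay system: tolC-deleted E. coli BW25113. Medium: kanamycin-containing LB broth (50 µg/mL). Dosing: 10 µM final, single dose. Timing: bacterial growth with compound for 20 h at 37 °C. Detection: A615 absorbance measurement. Read-out basis: growth inhibition in percent.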
PostGolgi yeast: phenotypic screen on post-Golgi transport, primary screen; post-Golgi transport phenotypic cell assay; inhibition, % at 10 µM; 98,000 tested, 0.9% active;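 note: yeast cells grown in 1536-well plates; yeast grown about 18 h at 30C before absorbance read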
Ecoli WT expand: growth inhibitors of wild-type E. coli, primary screen, strain BW25113, expanded library, OD600 | OD600 absorbance | growth inhibition, % at 100 µM | 98,000 tested, 0.15% active;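 active = growth inhibition above about 50% at one test dose, limit read from the data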;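 note: growth measured after 20 h incubation at 37 °C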
Active calls of the source: *; . = not tested or not shown. Cut-off read from the data, not from the text of the source, unless noted: active = inhibition above about 30%; inactive = the rest.

SMILES	PostGolgi ctrl	EphB4 antag	Ecoli tolC	PostGolgi yeast	Ecoli WT expand
CC1CCCCN1C(=O)/C(=C\c1ccccc1)c1ccccc1 (centres undefined)	24	10	.	1	7
c1cncc(-c2nc(NCc3ccco3)c3ccccc3n2)c1	57*	2	30	-5	2
Cc1cc(C(=O)CN2C(=O)NC(c3ccccc3)(c3ccccc3)C2=O)c(C)n1Cc1ccccc1	14	20*	.	8	-2
O=C(NCc1ccco1)c1nnc(Cc2ccc(F)cc2)o1	-2	.	-6	-5	6
COc1ccccc1NCC(O)Cn1c2ccccc2c2ccccc21 (centres undefined)	57*	9	.	13	-12
COc1ccc(-n2nnnc2SCC(=O)c2cc3ccccc3o2)cc1	35*	3	10	1	-9
CCCCCCC(=O)c1c(C)[nH]c(C(=O)OCC)c1C	17	7	27	-8	-3
O=C(CNC(=O)c1ccc(Cl)cc1)NCCCn1ccnc1	22	2	10	3	2
Cc1cccc(N2CCN(C(=O)c3cn(C)c(=O)c4c3c3ccccc3n4C)CC2)c1C	60*	1	83*	3	-1
O=C(Nc1ccc2oc(=O)ccc2c1)c1ccco1	4	0	-27	15	8
N#Cc1c(NC(=O)COC(=O)c2ccc(F)cc2)sc2c1CCC2	37*	-2	.	-1	-2
Cc1nc2oc3c(NCC4CCCO4)ncnc3c2c2c1COC(C)(C)C2 (centres undefined)	12	-5	-5	5	2
CN(CC(=O)O/N=C(\N)c1ccc([N+](=O)[O-])cc1)S(=O)(=O)c1ccc2ccccc2c1	29	1	.	10	-2
O=C(c1cnc2n(c1=O)CCS2)N1CCN(c2ccc([N+](=O)[O-])cc2)CC1	15	-4	.	-4	-4
C=CCc1cc(C)cc(C)c1OCCn1cncn1	.	17*	5	.	.
O=c1c2ccccc2sc2nc(C3CCCCC3)n(Cc3ccco3)c(=O)c12	50*	.	52	47*	6
COc1ccc(/C=N/c2oc(-c3ccccc3)cc2C#N)cc1OC	4	1	.	6	5
Cc1cc(NC(=O)CSC2=NCCS2)no1	30*	-1	-4	-5	3
COc1ccc2nc(NC(=O)CSc3nnc(C)s3)sc2c1	2	3	.	9	-9
O=C(NCc1ccccc1)c1ccc(S(=O)(=O)N2CCCc3ccccc32)cc1	16	-3	.	29	-17
CCN(CC)C(=O)CSC1=Nc2ccccc2C2=NC(Cc3c[nH]c4ccccc34)C(=O)N12 (centres undefined)	34*	9	2	-8	4
CC(=O)N1CCN=C1SCc1ccc(Cl)cc1	35*	.	-19	3	-6
O=C(CSC(=S)N1CCOCC1)Nc1nc(-c2ccccc2)c(-c2ccccc2)o1	35*	-8	.	4	-6
COc1ccc(N2CCN(S(=O)(=O)c3ccc(OC)cc3)CC2)cc1	.	0	0	.	.
CCCCOC(=O)c1ccc(-c2ccc(/C=N/NC(=S)NCC)o2)cc1	-4	1	.	-10	-3
SMILES	PostGolgi ctrl	EphB4 antag	Ecoli tolC	PostGolgi yeast	Ecoli WT expand
CCOCCCNS(=O)(=O)c1cc(Br)cc2c1N(C(=O)C1CC1)CC2	6	.	14	3	5
Cc1cc(Cl)cc(C)c1OCCCCN1CCOCC1	-2	-2	-10	35*	8
Cc1ccc2nc(-c3ccc(Br)o3)oc(=O)c2c1	9	1	.	36*	9
CCC(C)(C)n1nnnc1C(c1cc2ccc(C)cc2[nH]c1=O)N(Cc1cccnc1)Cc1ccco1 (centres undefined)	24	6	71*	-3	-9
COc1ccc(-n2c(NC(=O)c3ccc(Br)o3)c(C#N)c3nc4ccccc4nc32)cc1	3	-2	.	0	-8
Cc1ccc(C)c(Cn2c(CN(C)Cc3ccccc3)nc3c2c(=O)n(C)c(=O)n3C)c1	45*	5	81*	3	-6
CCCCN(CC)c1nc(-c2ccncc2)nc2ccccc12	63*	-8	.	5	13
COc1ccc2nc(SCC(=O)Nc3cc(C)on3)[nH]c2c1	21	-2	.	37*	5
O=C(N/N=C/C1CCCCC1)c1cc(Cl)ccc1O	0	4	.	-8	50*
Cc1cc(Oc2ccccc2)nc2ccc(O)cc12	24	.	29	0	23
